Experimental data from article PMC11661184 (bioRxiv, 2024).
Entries after “also recorded” stand apart in the source; their conditions may differ. Blank lines part the entries; values can stand above or below the molecule they belong to.

Assays:
[1] = target: WT CaM (Homo sapiens, UniProt P0DP23); assay: Isothermal titration calorimetry, WT CaM; assay type: binding; details: ITC, 2 mM Ca2+
Outline: (§1)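 The ITC cell held 15 µM CaM variant and the syringe 810 µM hTRPA1¹⁰⁸⁹⁻¹¹¹⁹ peptide. Both were buffer-matched in storage buffer (50 mM Tris pH 8.0, 150 mM NaCl, 2 mM CaCl₂, 0.1 mM PMSF). There were 35 injections spaced 240 s apart, with stirring at 290 RPM. Data were fitted to a one-site model.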

[2] = test system: 15N-labeled WT CaM; assay: 15N-1H HSQC NMR, WT CaM; assay type: binding, human; details: 1:1 molar ratio, 25 °C, 700 MHz
[3] = target: CaM12 (Homo sapiens, UniProt P0DP23); assay: Isothermal titration calorimetry, CaM12; assay type: binding; details: ITC, 2 mM Ca2+
Outline: as §1

[4] = test system: CaM (Calmodulin-agarose); assay: CaM-agarose pulldown of TRPA1 constructs; assay type: binding
Outline: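 HEK293T cells were transfected with tagged TRPA1 constructs and lysed after 16-24 h in Tris pH 8.0 buffer containing 5 mM DDM and 500 µM EGTA. Free Ca²⁺ was set with CaCl₂, calculated from EGTA constants. 100 µg lysate was incubated with CaM-agarose for 1 h at 4 °C, washed, then eluted with 5 mM EGTA. Detection was by anti-FLAG or anti-MBP immunoblot, with tubulin input control. Enrichment is relative to the maximum within each replicate.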

[5] = test system: 15N-labeled CaM12; assay: 15N-1H HSQC NMR, CaM12; assay type: binding, human; details: 1:1 molar ratio, 25 °C, 700 MHz
[6] = target: 3xFLAG-TurboID-CaM C-lobe (human); assay: proximity labelling
[7] = test system: hTRPA1^Δ1109–1119; assay: TEVC block of residual current, hTRPA1^Δ1109–1119; assay type: cell-based, human; details: 10 µM A-967079
[8] = test system: hTRPA1 expressed in Xenopus laevis oocytes; assay: Two-electrode voltage clamp, Ca2+ potentiation and desensitization; assay type: cell-based, human
[9] = test system: TurboID-CaM C-lobe; assay: Proximity biotinylation in HEK293T cells; assay type: cell-based, human; details: 50 µM biotin 15 min, basal Ca2+; n=4
Outline: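 HEK293T cells co-expressed 3xFLAG-TurboID or 3xFLAG-TurboID-CaM C-lobe with 3xFLAG-hTRPA1 variants. About 48 h post-transfection, 50 uM biotin was added to the culture medium. After 15 min, cells were lysed and proteins captured on anti-FLAG resin (1 h, 4 °C), then eluted with 125 µg/ml 3xFLAG peptide. Biotinylated proteins were detected with HRP-streptavidin (1:50,000).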

[10] = test system: V5-tagged WT CaM; assay: Immunofluorescence co-localization with V5-WT CaM in Neuro2A cells; assay type: cell-based, human
Outline: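 Neuro2A cells were grown in DMEM with 10% FBS, transfected, then placed on poly-L-lysine coverslips for 16-20 h. Cells were fixed in 4% PFA, permeabilised with 0.1% Triton and blocked in 4% BSA. Staining used anti-V5 (1:500), Alexa488 anti-mouse (1:700) and Cy3 anti-FLAG (1:500), each for 45 min at RT. Airyscan images (63x oil) were deconvolved. Per-cell pixel-intensity Pearson's R used thresholds from mono-stained samples. Mean ± SD; two-tailed t-test.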

[11] = test system: hTRPA1 channel activity in HEK293T cells; assay: Ratiometric Ca2+ imaging of TRPA1 variant activity; assay type: cell-based, human; details: baseline, 10 µM or 100 µM AITC; n=4
Outline: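 HEK293T cells (DMEM, 10% calf serum) were transiently transfected. At 16-24 h they were replated on poly-L-lysine glass, with parallel anti-FLAG immunoblot to check expression. One hour later cells were loaded with 10 µg/mL Fura-2 AM and 0.025% Pluronic F-127 in Ringer's for 1 h at RT. […] At least 90 cells per condition per experiment were analysed, with untransfected background subtracted. Mean ± SEM; two-tailed t-test.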

[12] = test system: hTRPA1 expressed in Xenopus laevis oocytes; assay type: cell-based, human

Molecule: hTRPA1^1089–1119: hTRPA1 distal C-terminus peptide, residues 1089–1119, bacterially purified and liberated from MBP (DRFKKEQMEQRNSRWNTVLRAVKAKTHHLEP)
- Number of binding events observed [1]: single binding event
- Chemical shift perturbations (CSPs) [2]: observed predominantly in the C-lobe
- Number of binding events observed [3]: single binding event
- CaM binding of MBP-tagged C-terminal peptides ([4]; MBP-tagged, expressed in HEK293T, absence or presence of Ca2+): bound CaM in a Ca^2+-dependent manner
- Chemical shift perturbations (CSPs) [5]: observed predominantly in the C-lobe; also recorded: more CSPs in the C-lobe than WT CaM

Molecule: CCC(=N\O)/C(C)=C/c1ccc(F)cc1 [A-967079]
- Inhibition of residual activity [7]: inhibited

Second part, led by results:

- percent increase in biotinylation with TurboID-CaM C-lobe against free TurboID [6]: 40%
Molecule: 3xFLAG-WT hTRPA1 (wild type human TRPA1) (from UniProt O75762 1-1119) (natural protein)

- CaM binding at basal Ca2+ concentration ([4]; basal Ca2+, n=3 independent experiments): failed to bind CaM
B1: hTRPA1^Δ1109–1119: hTRPA1 truncation lacking only the terminal 11 amino acids (protein)
chain: MKRSLRKMWRPGEKKEPQGVVYEDVPDDTEDFKESLKVVFEGSAYGLQNFNKQKKLKRCDDMDTFFLHYAAAEGQIELMEKITRDSSLEVLHEMDDYGNTPLHCAVEKNQIESVKFLLSRGANPNLRNFNMMAPLHIAVQGMNNEVMKVLLEHRTIDVNLEGENGNTAVIIACTTNNSEALQILLKKGAKPCKSNKWGCFPIHQAAFSGSKECMEIILRFGEEHGYSRQLHINFMNNGKATPLHLAVQNGDLEMIKMCLDNGAQIDPVEKGRCTAIHFAATQGATEIVKLMISSYSGSVDIVNTTDGCHETMLHRASLFDHHELADYLISVGADINKIDSEGRSPLILATASASWNIVNLLLSKGAQVDIKDNFGRNFLHLTVQQPYGLKNLRPEFMQMQQIKELVMDEDNDGCTPLHYACRQGGPGSVNNLLGFNVSIHSKSKDKKSPLHFAASYGRINTCQRLLQDISDTRLLNEGDLHGMTPLHLAAKNGHDKVVQLLLKKGALFLSDHNGWTALHHASMGGYTQTMKVILDTNLKCTDRLDEDGNTALHFAAREGHAKAVALLLSHNADIVLNKQQASFLHLALHNKRKEVVLTIIRSKRWDECLKIFSHNSPGNKCPITEMIEYLPECMKVLLDFCMLHSTEDKSCRDYYIEYNFKYLQCPLEFTKKTPTQDVIYEPLTALNAMVQNNRIELLNHPVCKEYLLMKWLAYGFRAHMMNLGSYCLGLIPMTILVVNIKPGMAFNSTGIINETSDHSEILDTTNSYLIKTCMILVFLSSIFGYCKEAGQIFQQKRNYFMDISNVLEWIIYTTGIIFVLPLFVEIPAHLQWQCGAIAVYFYWMNFLLYLQRFENCGIFIVMLEVILKTLLRSTVVFIFLLLAFGLSFYILLNLQDPFSSPLLSIIQTFSMMLGDINYRESFLEPYLRNELAHPVLSFAQLVSFTIFVPIVLMNLLIGLAVGDIAEVQKHASLKRIAMQVELHTSLEKKLPLWFLRKVDQKSTIVYPNKPRSGGMLFHIFCFLFCTGEIRQEIPNADKSLEMEILKQKYRLKDLTFLLEKQHELIKLIIQKMEIISETEDDDSHCSFQDRFKKEQMEQRNSRWNTVLR
- Potentiation by extracellular Ca2+ ([8]; 250 µM AITC, 1.8 mM Ca2+, comparable peak current amplitudes): rapid potentiation
- Residual activity after extracellular Ca2+ (of initial activity) ([8]; 5 minutes after 1.8 mM extracellular Ca2+, n=10 or 12 oocytes): 20–30%
- Increase in translocated charge versus WT hTRPA1 ([8]; +80 mV): 5 fold
- Slowing of potentiation versus WT hTRPA1 ([8]; +80 mV, 1.8 mM Ca2+): ~ 1.8 fold
- Slowing of desensitization versus WT hTRPA1 ([8]; +80 mV, 1.8 mM Ca2+, n=10 or 12 oocytes): 16 fold
- Increase in translocated charge versus WT hTRPA1 ([8]; −80 mV): large, albeit nonsignificant increase
- Slowing of potentiation versus WT hTRPA1 ([8]; −80 mV, 1.8 mM Ca2+): ~ 3 fold
- Slowing of desensitization versus WT hTRPA1 ([8]; −80 mV, 1.8 mM Ca2+, n=10 or 12 oocytes): 10 fold
- TRPA1 biotinylation with TurboID-CaM C-lobe [9]: reduced biotinylation
- Co-localization with WT CaM (deconvolved IF images) ([10]; resting Neuro2A cells, Airyscan): greatly reduced co-localization
- Pearson's correlation coefficient (R) of CaM:TRPA1 co-localization ([10]; Δ1109–1119 compared to WT, n=41 or 40 cells, ***p=0.0002): significant reduction in the CaM:TRPA1 co-localization
- Basal and agonist-evoked channel activity compared to WT hTRPA1 [11]: increased basal and agonist-evoked activity
- AITC sensitivity versus WT hTRPA1 ([12]; Ca2+-free): slightly reduced AITC sensitivities
- Gating kinetics and peak current amplitudes ([12]; absence of Ca2+, activation and closing at +80 mV, n=8): not significantly different from WT hTRPA1
